Assay results: ChEMBL document CHEMBL5346932, “Structure-activity relationships of actively FhuE transported rifabutin derivatives with potent activity against Acinetobacter baumannii” (Eur J Med Chem, 2023)
≈ marks a conversion by molar mass, not a printed value. Calls of active or inactive are those of the source. The rule behind the calls is not given here.

Tests used:
Assay type in all cases: functional
Acinetobacter baumannii [1] = experiment: Antibacterial activity against Acinetobacter baumannii HUMC1 cultured in RPMI 1640 medium supplemented with 10% FCS assessed as bacterial growth inhibition incubated for 20 hrs by CLSI based microbroth dilution method
Summary of the method: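 CLSI broth microdilution in RPMI 1640 + 10% FCS in place of CAMHB. Compounds in 2-fold dilution series; inoculum 5×10^5 CFU/mL. Plates held static at 35 °C for 20 h. MIC read visually as the lowest concentration with no visible growth. […] is the reciprocal of this MIC.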

Acinetobacter baumannii [2] = experiment: Antibacterial activity against Acinetobacter baumannii HUMC1 harboring FhuE deletion mutant assessed as bacterial growth inhibition incubated for 20 hrs by CLSI based microbroth dilution method
Summary of the method: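 Microbroth dilution per CLSI in RPMI 1640 + 10% FCS (in place of CAMHB). Compounds as 2-fold serial dilutions; inoculum 5×10^5 CFU/mL of previously described HUMC1-derived mutant strains. Incubated static at 35 °C for 20 h. MIC read visually as lowest concentration preventing visible growth.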

Staphylococcus aureus = experiment: Antibacterial activity against Staphylococcus aureus USA300 UAMS-1625 assessed as bacterial growth inhibition incubated for 20 hrs by CLSI based microbroth dilution method
Summary of the method: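 CLSI broth microdilution in CAMHB against S. aureus USA300 UAMS-1625. Compounds in 2-fold dilution series; inoculum 5×10^5 CFU/mL. Incubated without shaking at 35 °C for 20 h. MIC read visually as the lowest concentration preventing visible growth. Fold changes are relative to the rifabutin MIC.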

[3] = Acinetobacter baumannii, HUMC1, 20 h, read-out: MIC

Row | SMILES | MIC (Acinetobacter baumannii [1]; [3]) [µg/mL] | further results
1 | CO[C@H]1/C=C/O[C@@]2(C)Oc3c(C)c(O)c4c(c3C2=O)C2=NC3(CCN(C5CCCC(C)C5)CC3)NC2=C(NC(=O)/C(C)=C\C=C\[C@H](C)[C@H](O)[C@@H](C)[C@@H](O)[C@@H](C)[C@H](OC(C)=O)[C@@H]1C)C4=O (some centres not stated) | 0.03 (≈ 0.0338 µM) | 
2 | COC(=O)[C@@H](C)N1CCC2(CC1)N=C1C(=C3NC(=O)/C(C)=C\C=C\[C@H](C)[C@H](O)[C@@H](C)[C@@H](O)[C@@H](C)[C@H](OC(C)=O)[C@H](C)[C@@H](OC)/C=C/O[C@@]4(C)Oc5c(C)c(O)c(c1c5C4=O)C3=O)N2 | 0.125 (≈ 0.143 µM) | MIC (Acinetobacter baumannii [2]): 0.5 µg/mL (≈ 0.57 µM)
3 | CCCN1CCC2(CC1)N=C1C(=C3NC(=O)/C(C)=C\C=C\[C@H](C)[C@H](O)[C@@H](C)[C@@H](O)[C@@H](C)[C@H](OC(C)=O)[C@H](C)[C@@H](OC)/C=C/O[C@@]4(C)Oc5c(C)c(O)c(c1c5C4=O)C3=O)N2 | 0.004 (≈ 0.0048 µM) | Activity (Staphylococcus aureus): Active; MIC (Acinetobacter baumannii [2]): 0.5 µg/mL (≈ 0.6 µM)
4 | CO[C@H]1/C=C/O[C@@]2(C)Oc3c(C)c(O)c4c(c3C2=O)C2=NC3(CCN(C[C@H]5CCCO5)CC3)NC2=C(NC(=O)/C(C)=C\C=C\[C@H](C)[C@H](O)[C@@H](C)[C@@H](O)[C@@H](C)[C@H](OC(C)=O)[C@@H]1C)C4=O | 0.125 (≈ 0.143 µM) | 
5 | C#CCN1CCC2(CC1)N=C1C(=C3NC(=O)/C(C)=C\C=C\[C@H](C)[C@H](O)[C@@H](C)[C@@H](O)[C@@H](C)[C@H](OC(C)=O)[C@H](C)[C@@H](OC)/C=C/O[C@@]4(C)Oc5c(C)c(O)c(c1c5C4=O)C3=O)N2 | 0.008 (≈ 0.00965 µM) | 
6 | CO[C@H]1/C=C/O[C@@]2(C)Oc3c(C)c(O)c4c(c3C2=O)C2=NC3(CCN(CCc5ccccc5)CC3)NC2=C(NC(=O)/C(C)=C\C=C\[C@H](C)[C@H](O)[C@@H](C)[C@@H](O)[C@@H](C)[C@H](OC(C)=O)[C@@H]1C)C4=O | 0.5 (≈ 0.559 µM) | Activity (Staphylococcus aureus): Active
7 | CO[C@H]1/C=C/O[C@@]2(C)Oc3c(C)c(O)c4c(c3C2=O)C2=NC3(CCN(CC#N)CC3)NC2=C(NC(=O)/C(C)=C\C=C\[C@H](C)[C@H](O)[C@@H](C)[C@@H](O)[C@@H](C)[C@H](OC(C)=O)[C@@H]1C)C4=O | 0.25 (≈ 0.301 µM) | 
8 | CO[C@H]1/C=C/O[C@@]2(C)Oc3c(C)c(O)c4c(c3C2=O)C2=NC3(CCN(CC(=O)N(C)C)CC3)NC2=C(NC(=O)/C(C)=C\C=C\[C@H](C)[C@H](O)[C@@H](C)[C@@H](O)[C@@H](C)[C@H](OC(C)=O)[C@@H]1C)C4=O | 0.5 (≈ 0.571 µM) | 
9 | COC(=O)CN1CCC2(CC1)N=C1C(=C3NC(=O)/C(C)=C\C=C\[C@H](C)[C@H](O)[C@@H](C)[C@@H](O)[C@@H](C)[C@H](OC(C)=O)[C@H](C)[C@@H](OC)/C=C/O[C@@]4(C)Oc5c(C)c(O)c(c1c5C4=O)C3=O)N2 |  | MIC (Acinetobacter baumannii [1]; Acinetobacter baumannii, HUMC1, read-out: MIC): 0.5 µg/mL (≈ 0.579 µM); MIC (Acinetobacter baumannii [2]): 0.5 µg/mL (≈ 0.579 µM)
10 | COCCN1CCC2(CC1)N=C1C(=C3NC(=O)/C(C)=C\C=C\[C@H](C)[C@H](O)[C@@H](C)[C@@H](O)[C@@H](C)[C@H](OC(C)=O)[C@H](C)[C@@H](OC)/C=C/O[C@@]4(C)Oc5c(C)c(O)c(c1c5C4=O)C3=O)N2 | 0.016 (≈ 0.0188 µM) | 
11 | CO[C@H]1/C=C/O[C@@]2(C)Oc3c(C)c(O)c4c(c3C2=O)C2=NC3(CCN(CCN5CCOCC5)CC3)NC2=C(NC(=O)/C(C)=C\C=C\[C@H](C)[C@H](O)[C@@H](C)[C@@H](O)[C@@H](C)[C@H](OC(C)=O)[C@@H]1C)C4=O | 1 (≈ 1.11 µM) | 
12 | CCCCN1CCC2(CC1)N=C1C(=C3NC(=O)/C(C)=C\C=C\[C@H](C)[C@H](O)[C@@H](C)[C@@H](O)[C@@H](C)[C@H](OC(C)=O)[C@H](C)[C@@H](OC)/C=C/O[C@@]4(C)Oc5c(C)c(O)c(c1c5C4=O)C3=O)N2 | 0.004 (≈ 0.00472 µM) | Activity (Staphylococcus aureus): Active
13 | CO[C@H]1/C=C/O[C@@]2(C)Oc3c(C)c(O)c4c(c3C2=O)C2=NC3(CCN(C5CC5)CC3)NC2=C(NC(=O)/C(C)=C\C=C\[C@H](C)[C@H](O)[C@@H](C)[C@@H](O)[C@@H](C)[C@H](OC(C)=O)[C@@H]1C)C4=O (stereo in doubt; form 2) |  | MIC (Acinetobacter baumannii [1]; 20 h): 0.001 µg/mL (≈ 0.0012 µM)
14 | CO[C@H]1/C=C/O[C@@]2(C)Oc3c(C)c(O)c4c(c3C2=O)C2=NC3(CCN(C5CCCCC5C)CC3)NC2=C(NC(=O)/C(C)=C\C=C\[C@H](C)[C@H](O)[C@@H](C)[C@@H](O)[C@@H](C)[C@H](OC(C)=O)[C@@H]1C)C4=O (some centres not stated) | 0.125 (≈ 0.141 µM) | 
15 | CO[C@H]1/C=C/O[C@@]2(C)Oc3c(C)c(O)c4c(c3C2=O)C2=NC3(CCN(CC5CCCCC5)CC3)NC2=C(NC(=O)/C(C)=C\C=C\[C@H](C)[C@H](O)[C@@H](C)[C@@H](O)[C@@H](C)[C@H](OC(C)=O)[C@@H]1C)C4=O (stereo in doubt; form 1) |  | Activity (Staphylococcus aureus): Active
16 | CO[C@H]1/C=C/O[C@@]2(C)Oc3c(C)c(O)c4c(c3C2=O)C2=NC3(CCN(C(C)=O)CC3)NC2=C(NC(=O)/C(C)=C\C=C\[C@H](C)[C@H](O)[C@@H](C)[C@@H](O)[C@@H](C)[C@H](OC(C)=O)[C@@H]1C)C4=O | 4 (≈ 4.8 µM) | 
